In the library only some 2.6% were active in any assay of this set; here they are far more common.
PolyA inh: polyadenylation inhibitors in yeast reporter cells, primary screen, luminescence, S. cerevisiae. S. cerevisiae SKY197-pL101 polyadenylation reporter, beta-gal luminescence; efflux-impaired pdr1/pdr3 knockout yeast; score 100 = 6 SD above DMSO. activity score, % at 12 µM. 0.02% of 300,000 active. AID 1875, 2009;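 active = lowest replicate activity score at least 50, where 100 means six control SD above control mean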;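 note: yeast exposed to compound for 9 h at 30 °C; higher score means more reporter readthrough which indicates perturbed polyadenylation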
T cruzi repl: inhibitors of intracellular T. cruzi growth, primary screen, luminescence, NIH3T3 host cells; inhibition, % (concentration not given with the values); 1.4% of 300,000 active; T. cruzi beta-gal in NIH3T3, 90 h;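 active = mean inhibition across valid replicates above about 55%, limit read from the data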;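 note: signal also drops with host cell toxicity which is not excluded here; higher percent means less beta-gal luminescence so fewer parasites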
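assay system = mouse NIH/3T3 fibroblasts infected with β-gal-expressing T. cruzi Tulahuen C4 | input = 5,000 NIH/3T3 host cells per well | buffer or medium = DMEM plus 2% FBS | timing = 3 h host attachment, then at least 90 h co-culture | measured by = GalScreen luminescence, 60 min | evaluation = luminescence reflecting intracellular parasite burden, expressed as percent inhibition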
CHT inh: inhibitors of human choline transporter CHT; High affinity choline transporter 1 (Homo sapiens), Q9GZV3; CHT-expressing cells, membrane potential dye, choline response; active compounds read low; B-score at 10 µM; 0.86% of 310,000 active;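 active = B-score over 3 SD under the library average, and starting fluorescence ratio not unusually high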;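 note: choline stimulus applied at its EC90 after an EC20 pre-addition; B-score computed on integrated fluorescence ratio after choline addition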
Target sequence (Q9GZV3 whole entry, looked up): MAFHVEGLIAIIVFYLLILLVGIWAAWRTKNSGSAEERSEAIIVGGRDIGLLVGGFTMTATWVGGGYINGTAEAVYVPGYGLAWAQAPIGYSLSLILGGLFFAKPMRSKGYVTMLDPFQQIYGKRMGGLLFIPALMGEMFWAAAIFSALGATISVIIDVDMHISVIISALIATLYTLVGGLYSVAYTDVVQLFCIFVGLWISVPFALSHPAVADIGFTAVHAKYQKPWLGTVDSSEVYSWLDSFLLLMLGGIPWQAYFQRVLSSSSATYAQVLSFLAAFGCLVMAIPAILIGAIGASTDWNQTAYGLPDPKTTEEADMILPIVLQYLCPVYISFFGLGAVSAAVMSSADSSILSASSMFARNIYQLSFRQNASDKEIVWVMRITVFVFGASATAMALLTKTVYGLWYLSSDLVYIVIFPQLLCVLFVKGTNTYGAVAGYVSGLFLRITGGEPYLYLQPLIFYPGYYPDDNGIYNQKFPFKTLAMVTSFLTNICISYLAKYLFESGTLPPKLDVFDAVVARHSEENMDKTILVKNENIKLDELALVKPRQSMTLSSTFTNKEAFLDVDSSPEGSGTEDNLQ
CHT allo act: CHT positive allosteric modulators, primary screen, cell-based, membrane potential dye, choline EC20. 0.49% of 310,000 active. High affinity choline transporter 1 (Homo sapiens), Q9GZV3. CHT-expressing cells; active compounds read high; LV-AA mutant CHT in HEK293 cells. B-score at 10 µM. AID 488977, 2010;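 active = initial fluorescence not abnormally high and integrated response B-score, plate-corrected, over 3 SD above library mean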
Large screens that a line does not name were inactive.

CCn1ccnc1CNC(=O)c1cc(COc2ccc(F)cc2F)on1	none
O=S1(=O)C=C(Sc2nnc(-c3ccccc3)o2)c2ccccc21	T cruzi repl 63
S=c1nc(-c2cccc(Cl)c2)[nH][nH]1	none
CCCCC1=CC2=C(c3ccco3)C(=O)C(C)(OC(=O)c3ccc(OC)cc3)C(=O)C2=CN1C1CCCC1 (stereo not given)	CHT inh -7
Cc1ccc2sc(N(CCCN(C)C)C(=O)c3ccc(Br)s3)nc2c1C	T cruzi repl 70
Cc1cc(/C=N/n2c(COc3ccccc3C)nc3ccccc3c2=O)c(O)c([N+](=O)[O-])c1	T cruzi repl 67
CCOC(=O)c1sc2nc(CC(=O)OC)nc(NCCN3CCOCC3)c2c1C	none (no result: CHT inh, CHT allo act)
Cc1ccc(-c2nc3cc(Br)cnc3nc2-c2ccc(C)cc2)cc1	T cruzi repl 58
Cn1c(CN2CCCC(C(=O)c3ccc4c(c3)OCO4)C2)nc2ccccc21 (stereo not given)	T cruzi repl 73
CC(C)(c1ccccc1)c1ccc(OCCCN2CCNCC2)cc1	T cruzi repl 64
c1ccc2c(NCCc3c[nH]c4ccccc34)c3ccccc3nc2c1	T cruzi repl 63
O=C1c2ccccc2S(=O)(=O)c2cc(C(=O)N3CCC(N4CCCC4)CC3)ccc21	none
Cn1c(C2CCCCC2)nc2cc(N)ccc21	none
N#Cc1c2ccc(O)cc2n2ccccc12	T cruzi repl 65
O=[N+]([O-])c1ccc(C2CCCC/C2=N\OCc2cccc(F)c2)c([N+](=O)[O-])c1 (stereo not given)	T cruzi repl 62
CCn1c(SCC(=O)Nc2sc3c(c2C#N)CCCC3)nnc1-c1ccco1	T cruzi repl 55
CCOC(=O)c1oc2nc(C)c3c(c2c1N)CC(C)(C)OC3	none
Cc1cnc(NC(=O)c2cc3ccccc3o2)s1	none
N#CCSc1ncnc2ccccc12	none
CCC1CCCCN1CCNC(=O)C1CCCN(S(=O)(=O)c2cccc3nsnc23)C1 (stereo not given)	none
COc1ccc(CNC(=O)COc2ccc(OC)cc2)cc1	none
Cc1[nH]n(-c2ccccc2)c(=O)c1/C=N/Nc1nncc(-c2ccccc2)n1	T cruzi repl 70
COc1ccccc1C(=O)NC(=O)COC(=O)c1cccc(NC(C)=O)c1	none
Cc1cccc(C)c1OCc1nc2ccccc2c(=O)n1/N=C/c1c[nH]c2ccccc12	T cruzi repl 69
COc1cc(C(=O)NCCCN(C)C)ccc1OCC(=O)Nc1cccc(C(F)(F)F)c1	T cruzi repl 57
CCOC(=O)c1sc2nc(CC(=O)OC)nc(N3CCN(c4ccc(OC)cc4)CC3)c2c1C	T cruzi repl 63
Cc1cc(C)c2sc(N(CCN(C)C)C(=O)CCS(=O)(=O)c3ccccc3)nc2c1	none
Cc1ccc(SCCN2CCN(C)CC2)cc1	T cruzi repl 64
CC(NCC(O)COC1CCC(C(C)(C)C)CC1)c1ccccc1 (stereo not given)	T cruzi repl 75
COc1cccc(OCC(O)CN2CCC(CN3C(=O)c4cccc5cccc(c45)C3=O)CC2)c1 (stereo not given)	T cruzi repl 63
C=CCOc1c(Br)cc(CNCCCN2CCOCC2)cc1OC	T cruzi repl 58
CSc1cccc(NC(=S)N(CCCN2CCCC2)Cc2cccn2Cc2ccc(Cl)cc2)c1	T cruzi repl 56
COc1ccc(CN2CCN(c3ncnc4scc(-c5ccc(F)cc5)c34)CC2)cc1	none
CCOCCCNC(=S)NCCNc1nc2c(C)cccc2cc1C#N	T cruzi repl 55
CCOc1cc(CNCCCN2CCOCC2)cc(Br)c1OCc1ccccc1Cl	T cruzi repl 80
CCc1ccc(-c2nc(CN3CCCC(C(=O)NCCc4ccc(OC)c(OC)c4)C3)c(C)o2)cc1 (stereo not given)	T cruzi repl 59
COc1ccc(CCNCc2ccccc2N2CCCC2)cc1	none
O=C(N[C@@H](Cc1ccccc1)C(=O)NCc1ccc(F)cc1)C1CCNCC1	none
COc1ccc(-c2nnc(NC(=O)c3ccc(S(=O)(=O)N4CCCc5ccccc54)cc3)o2)cc1	T cruzi repl 63
CCN(Cc1ccccc1)C(=O)CS(=O)(=O)c1ccccc1	none
Cc1cc2c(cc1S(=O)(=O)NCc1ccccc1)OCC(=O)N2	none
COc1ccc(N2CCN(C3CCCN(S(=O)(=O)c4ccc(C)cc4C)C3)CC2)cc1 (stereo not given)	none
CC1Cc2ccccc2N1C(=O)CN1CCN(Cc2ccccc2)CC1 (stereo not given)	none
COc1cccc(NC(=O)c2ccccc2N2C(=O)C3C4C=CC(C5CC45)C3C2=O)c1 (stereo not given)	none
N#CC1=C(N)Oc2cc(N)ccc2C1c1ccc(F)cc1F (stereo not given)	none
CCc1ccccc1NC(=O)C1CCCN(c2nccc(C)n2)C1 (stereo not given)	none
O=C(OCc1ccccc1)c1cn(-c2ccccc2)nc1-c1ccncc1	T cruzi repl 57
NS(=O)(=O)c1ccc(N/N=C/c2cn(-c3ccccc3)nc2-c2cccs2)c([N+](=O)[O-])c1	T cruzi repl 67
CCCS(=O)(=O)N1CCCC(C(=O)Oc2ccc(Cl)cc2)C1 (stereo not given)	none
Cc1ccc(SCCN2CCN(Cc3ccccc3)CC2)cc1	T cruzi repl 73
OCCC1CN(Cc2cccc(C(F)(F)F)c2)CCN1Cc1ccccc1 (stereo not given)	T cruzi repl 55
CCc1nc2ccc(C(=O)NCCCN3CCN(c4ccccc4F)CC3)cc2nc1CC	none
COCc1nnc(NC(=O)c2ccc(S(=O)(=O)N3CCCc4ccccc43)cc2)o1	none
CN(C)CCNC(=O)COc1ccc(C23CC4CC(CC(C4)C2)C3)cc1	T cruzi repl 68
CCCOC(=O)c1cccc(Nc2nc(-c3cccnc3)nc3ccccc23)c1	T cruzi repl 65
CCC(C)Sc1ccc([C@@H]2[C@H]3C(=O)N(CC)C(=O)[C@H]3[C@]3(C(=O)OC)CCCN23)cc1OC (stereo not given in full)	none (no result: PolyA inh, T cruzi repl)
CCCCN1CCc2c([nH]c3ccccc23)C1=O	none
Cc1ccc(CCCNC(=O)C2CCC(=O)N(Cc3cccc(F)c3)C2)cc1 (stereo not given)	none
COc1ccc(C(=O)CC(=O)C(=O)Nc2ccc(C)c(Cl)c2)cc1	none
O=C(Nc1ccc(F)cc1F)N1CCCCC1c1cccnc1 (stereo not given)	T cruzi repl 57
CC[n+]1c(/C=C(\C)Nc2ccccc2)sc2ccccc21	none (no result: PolyA inh, T cruzi repl)
CCCCCc1cc(=O)oc2c(C(CCN3CCCC(C)C3)c3ccc(N(C)C)cc3)c(OC)cc(OC)c12 (stereo not given)	none
COC(=O)c1ccc(NC(=S)N(Cc2cccnc2)Cc2ccco2)cc1	T cruzi repl 73

Screening results: PubChem, several laboratories
